The values below come from ChEMBL document CHEMBL4038332, “Substituted N-Phenyl-5-(2-(phenylamino)thiazol-4-yl)isoxazole-3-carboxamides Are Valuable Antitubercular Candidates that Evade Innate Efflux Machinery” (J Med Chem, 2017).

The subject of data set [1] is Mycobacterium tuberculosis. The data set can be described thus: Antimycobacterial activity against wild type Mycobacterium tuberculosis H37Rv incubated for 14 days by broth microdilution assay. The format is functional. The note with it: 336 h.
The next data set has as its system Pseudomonas aeruginosa. The data set can be described thus: Antibacterial activity against Pseudomonas aeruginosa ATCC 27853 after 24 hrs by spectrophotometric analysis. To be noted: ATCC 27853, 24 h. The class given is functional. In a few lines:
(§1)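 Log-phase culture in Mueller Hinton broth at 37 °C with shaking for 3-4 h, pelleted, adjusted at 600 nm in 10 mM phosphate buffer pH 7. Final inoculum approx. 5 × 10^5 CFU/mL. Twofold serial dilutions, final 100 to 0.2 µg/mL. Aerobic incubation 24 h at 37 °C. MIC is the lowest concentration with no visible growth, also read by resazurin (no blue-to-pink change).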

A further data set relates to Staphylococcus aureus. Briefly: Antibacterial activity against Staphylococcus aureus ATCC 25923 after 24 hrs by spectrophotometric analysis. The format is functional. To be noted: ATCC 25923, 24 h. In a few lines: as §1
Data set [2] concerns Mycobacterium tuberculosis H37Rv. The data set can be described thus: Inhibition of efflux pump in wild type Mycobacterium tuberculosis H37Rv assessed as increase in accumulation of ethidium bromide by measuring relative final fluorescence index at 2.6 uM measured every second for 60 mins in absence of glucose by real time fluorimetric method.
The nature of data set [3]: Intrinsic clearance in human liver microsomes at 1 uM by HPLC-MS/MS analysis. To be noted: read-out: CLH. The format is ADME, microsome. In short, it runs like this:
(§2)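 Compound at 1 µM incubated 60 min at 37 °C with pooled HLM (1 mg protein/mL) and an NADPH-regenerating system in 100 mM PBS pH 7.4, after 5 min preheating. Sampled at 0, 15, 30, 60 min, quenched with two volumes of acetonitrile, centrifuged, and supernatant analysed by HPLC-MS/MS. CLint = (0.693/t1/2) × (mL incubation/mg microsomes) × 45 mg/g liver × 20 g liver/kg.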

Data set [4] is described as follows: Cytotoxicity against human MDM cells assessed as reduction in cell viability after 3 days by AlamarBlue assay. The note with it: 72 h. The format is cell-based. In short, it runs like this: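 Macrophages came from healthy donors' PBMC (Ficoll gradient), differentiated 7 days in RPMI-1640/10% FCS with 20 ng/mL M-CSF at 37 °C, 5% CO2. 5 × 10^4 cells/well exposed to compounds for 3 days. Viability by AlamarBlue fluorescence (ex 540/35, em 590/20). IC50 taken as the highest concentration leaving 50% of cells viable relative to control.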

The nature of data set [5]: Half life in human liver microsomes at 1 uM by HPLC-MS/MS analysis. The format is ADME, microsome. In a few lines: as §2
The subject of data set [6] is Mycobacterium tuberculosis. The data set can be described thus: Antimycobacterial activity against wild type Mycobacterium tuberculosis H37Rv incubated for 14 days in presence of Verapamil by broth microdilution assay. The class given is functional. The note with it: 336 h.
A further data set relates to Enterococcus faecium. The data set can be described thus: Antibacterial activity against Enterococcus faecium ATCC 35667 after 24 hrs by spectrophotometric analysis. The note with it: ATCC 35667, 24 h. The class given is functional. In a few lines:
as §1

The next data set has as its system Candida albicans. Briefly: Antifungal activity against Candida albicans ATCC 11006 after 48 hrs by spectrophotometric analysis. The class given is functional. The note with it: ATCC 11006, 48 h. In a few lines:
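Broth microdilution in RPMI per CLSI M27-A3. Inoculum adjusted to 0.5 McFarland in phosphate buffer, diluted to about 10^3 CFU/mL final and used within 30 min. Compounds at final 100 to 0.2 µg/mL (twofold). Aerobic incubation 48 h at 37 °C. MIC is the lowest concentration without visible growth, also checked by resazurin colour change.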

Data set [7] deals with Mycobacterium tuberculosis. The data set can be described thus: Antimycobacterial activity against nonreplicating Mycobacterium tuberculosis H37Rv ATCC 27924 incubated for 5 days under hypoxic condition followed by 2 days incubation under normal atmosphere by MTT dye based broth microdilution assay. The format is functional. In short, it runs like this: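 Mtb H37Rv ATCC27924 adapted to hypoxia: grown in 8 mL MB7H9, tubes tightly capped and sealed, standing at 37 °C for 8 weeks; methylene blue (final 1.5 µg/mL) monitored O2 depletion. Cells exposed to varying compound concentrations 5 days at 37 °C in anaerobic jar (indicator strip), then 2 days normal atmosphere recovery; MTT to final 2.5%, overnight at room temperature; MIC = lowest concentration with no colour change; triplicate.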

Data set [8] deals with Mycobacterium tuberculosis. Briefly: Antimycobacterial activity against wild type Mycobacterium tuberculosis H37Rv incubated for 14 days in presence of Thioridazine by broth microdilution assay. The class given is functional. To be noted: 336 h.
Another data set concerns Escherichia coli. Briefly: Antibacterial activity against Escherichia coli ATCC 25922 after 24 hrs by spectrophotometric analysis. The format is functional. The note with it: ATCC 25922, 24 h. In a few lines:
as §1

The nature of data set [9]: Selectivity index, ratio of IC50 for human MDM cells to MIC90 for Mycobacterium tuberculosis H37Rv. The class given is toxicity. To be noted: read-out: Selectivity Index.

Molecules are shown by their SMILES. ≈ marks a conversion by molar mass, not a printed value.

In turn, `Cc1ccc(Nc2nc(-c3cc(CO)no3)cs2)cc1` yielded an MIC90 in data set [1] of 16 to 32 mg/L.
The same measure, in the same setting: then `COc1ccc(-c2cc(-c3csc(Nc4cc(Cl)cc(Cl)c4)n3)on2)cc1`, with over 64 mg/L.
Take `Cc1ccc(Nc2nc(-c3cc(C(=O)Nc4ccccn4)no3)cs2)cc1`: the MIC90 came to 100 mg/L (≈ 265 µM) against Pseudomonas aeruginosa; 100 mg/L (≈ 265 µM) in the data set on Staphylococcus aureus; 2 mg/L in [6]; 100 mg/L (≈ 265 µM) against Enterococcus faecium; 100 mg/L (≈ 265 µM) against Candida albicans; 1 mg/L (≈ 2.65 µM) in [7]. The MIC90 in data set [1] was 0.16 to 0.32 µM; in data set [8], 1 mg/L; against Escherichia coli, 100 mg/L (≈ 265 µM). In addition, the Activity index in data set [2] is 0.17. Also, the CLint scaled at 1 µM in data set [3] was found to be 2.33 L/h/kg. The IC50 in [4] is 140 µM. The same compound showed a half-life at 1 µM in [5] of 16.1 min.
On to `CC(=O)c1nc(Nc2ccc(C)cc2)sc1C`, for which the MIC90 in data set [1] is over 64 mg/L.
Compound `O=C(O)c1cc(-c2csc(Nc3cc(Cl)cc(Cl)c3)n2)on1` had an MIC90 in data set [1] of over 64 mg/L.
Regarding `Cc1ccc(Nc2nc(-c3cc(C(=O)N4CCCCC4)no3)cs2)cc1`, the MIC90 in data set [1] is 16 to 32 mg/L.
Compound `Cc1ccc(Nc2nc(-c3cc(-c4nccs4)no3)cs2)cc1` registered an MIC90 in [1] of over 64 mg/L.
Same read-out and setting: then `CCN(CC)C(=O)c1cc(-c2csc(Nc3cc(Cl)cc(Cl)c3)n2)n(C)n1`, with over 64 mg/L; and `CC(=O)c1nc(Nc2cc(Cl)cc(Cl)c2)sc1C`, with over 64 mg/L; and `CCOC(=O)c1cc(-c2csc(Nc3ccc(C)cc3)n2)n(C)n1`, with 16 to 32 mg/L.
As for `CCOC(=O)c1cc(-c2csc(Nc3cc(Cl)cc(Cl)c3)n2)on1`, the CLint scaled at 1 µM in data set [3] is 11.3 L/h/kg. The same compound displayed a half-life at 1 µM in data set [5] of 3.3 min. In data set [1], this compound displayed an MIC90 of 4 to 8 mg/L.
In [1], `Clc1cc(Cl)cc(Nc2nc(-c3c[nH]nn3)cs2)c1` showed an MIC90 of over 64 mg/L.
As to `O=C(NC12CC3CC(CC(C3)C1)C2)c1cc(-c2csc(Nc3cc(Cl)cc(Cl)c3)n2)on1`, the MIC90 in [1] is over 64 mg/L.
`CCN(CC)C(=O)c1cc(-c2csc(Nc3ccc(C)cc3)n2)on1` returned an MIC90 in [1] of 16 to 32 mg/L.
On to `Cc1ccc(Nc2nc(-c3nc(Nc4ccc(C)cc4)sc3C)cs2)cc1`, for which, in data set [1], the MIC90 was 4 to 8 mg/L.
With `Cc1ccc(Nc2nc(-c3cc(C(=O)Nc4ccccc4)no3)cs2)cc1`, the MIC90 was 100 mg/L (≈ 266 µM) against Pseudomonas aeruginosa; over 100 mg/L with Staphylococcus aureus; 2 mg/L in [6]; 100 mg/L (≈ 266 µM) in the data set with Enterococcus faecium; over 100 mg/L with Candida albicans; 1 mg/L (≈ 2.66 µM) in data set [7]. The MIC90 in data set [1] was 0.33 to 0.66 µM; in [8], 2 mg/L; against Escherichia coli, 100 mg/L (≈ 266 µM). Moreover, in data set [2], the Activity index was 0.22. Also, the CLint scaled at 1 µM in data set [3] is 1.07 L/h/kg. Moreover, the IC50 in [4] came out at 186 µM. The same compound showed a half-life at 1 µM in data set [5] of 35.1 min. In addition, in data set [9], the selectivity ratio was over 500.
In the case of `Cc1ccc(Nc2nc(-c3nc(N)sc3C)cs2)cc1`, the MIC90 in data set [1] lay in the range of 16 to 32 mg/L.
Regarding `Cc1ccc(Nc2nc(-c3cc(C(=O)O)no3)cs2)cc1`, in [3], the CLint scaled at 1 µM came out at 2.62 L/h/kg. The compound further displayed a half-life at 1 µM in data set [5] of 14.3 min. Besides, the MIC90 in data set [1] is over 64 mg/L.
In turn, `Cc1ccc(Nc2nc(-c3cc(C(=O)O)nn3C)cs2)cc1` gave an MIC90 in [1] of over 64 mg/L.
Take `Cc1sc(Nc2cc(Cl)cc(Cl)c2)nc1-c1csc(Nc2cc(Cl)cc(Cl)c2)n1`: the MIC90 in data set [1] is over 64 mg/L.
Consider `c1cc(Nc2nc(-c3ccncc3)cs2)ccn1`, for which, in data set [1], the MIC90 was over 64 mg/L.
Compound `Cn1nc(C(=O)O)cc1-c1csc(Nc2cc(Cl)cc(Cl)c2)n1` displayed an MIC90 in data set [1] of over 64 mg/L.
The same measure, in the same setting: the value for `NNC(=O)c1ccncc1` [ISONIAZID] was 0.22 to 0.44 µM; that for `CNC(=O)c1cc(-c2csc(Nc3ccc(C)cc3)n2)on1` was over 64 mg/L.
`Clc1cc(Cl)cc(Nc2nc(-c3ccncc3)cs2)c1`: the MIC90 in data set [1] is over 64 mg/L.
On to `CCOC(=O)c1cc(-c2csc(Nc3ccc(C)cc3)n2)on1`, for which, in [3], the CLint scaled at 1 µM was over 24 L/h/kg. The same compound showed a half-life at 1 µM in data set [5] of under 1 min. This compound also displayed an MIC90 in [1] of 1.5 to 3 µM.
As for `Cc1ccc(Nc2nc(-c3cc(C(N)=O)no3)cs2)cc1`, in data set [1], the MIC90 is over 64 mg/L.
The compound `CCOC(=O)c1cc(-c2csc(Nc3cc(Cl)cc(Cl)c3)n2)n(C)n1` gave an MIC90 in data set [1] of over 64 mg/L.
With `O=C(Nc1ccccc1)c1cc(-c2csc(Nc3cc(Cl)cc(Cl)c3)n2)on1`, the selectivity ratio in [9] is over 500.
With `Cc1ccc(Nc2nc(-c3ccncc3)cs2)cc1`, the MIC90 in data set [1] was over 64 mg/L.
The same measure, in the same setting: then `Cc1ccc(Nc2nc(-c3cc(C(=O)NC45CC6CC(CC(C6)C4)C5)no3)cs2)cc1`, with over 64 mg/L.
The same measure, in the same setting: then `COc1ccc(-c2csc(Nc3ccc(C)cc3)n2)cc1`, with 3.8 mg/L; and `COc1ccc(-c2cc(-c3csc(Nc4ccc(C)cc4)n3)on2)cc1`, with 4 to 8 mg/L.
Still for that read-out and setting: the value for `Cc1sc(N)nc1-c1csc(Nc2cc(Cl)cc(Cl)c2)n1` was 8 to 16 mg/L; that for `CCN(CC)C(=O)c1cc(-c2csc(Nc3ccc(C)cc3)n2)n(C)n1` was over 64 mg/L.
